The results in this text go back to ChEMBL document CHEMBL1156503, “Long-acting kappa opioid antagonists disrupt receptor signaling and produce noncompetitive effects by activating c-Jun N-terminal kinase” (J Biol Chem, 2007).

Test [1] deals with T1, c-Jun N-terminal kinase, JNK (Homo sapiens, UniProt P45983+P53779+P45984). Put plainly: Increase of JNK phosphorylation in U50488 treated HEK293 cells expressing GFP tagged kappa opioid receptor. Format: cell-based. The method in brief:
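KOR-GFP HEK293 cells under G418, serum-starved 18 h, then concentration series for 1 h at 37 °C. Lysate (40 μg protein) immunoblotted for phospho-JNK, p54 and p46 summed, normalised to basal (100%). EC50 from nonlinear regression; n = 3–5 separate cultures.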

Test [2] concerns the target T1, c-Jun N-terminal kinase, JNK. Put plainly: Increase of JNK phosphorylation in U50488 treated HEK293 cells expressing GFP tagged kappa opioid receptor relative to U50,488. Format: cell-based.
The target is the same in test [3]. The test is described as follows: Increase of JNK phosphorylation in U50488 treated untransfected HEK293 cells at 10 uM after 1 hr. It is filed as cell-based. Summed up: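 Untransfected HEK293 cells grown without G418, serum-starved 18 h, then ligand 10 μM for 1 h at 37 °C. Phospho-JNK immunoblot quantified as % of basal untreated control, n = 3–7.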
Test [4] relates to Mus musculus. Put plainly: Inhibition of U50488-induced analgesic activity against C57BL/6 mouse assessed as tail withdrawal latency at 10 mg/kg, ip for 14 days. It is filed as functional, organism-based. Also on record: dose 10 mg/kg. Summed up: (§1)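 Male C57Bl/6 mice, 20–30 g. Single 10 mg/kg i.p. dose or saline. At set days, U50,488 15 mg/kg i.p. was given and tail-withdrawal latency from 52 ± 1 °C water measured 30 min later, 15 s cut-off. One-way ANOVA with Bonferroni post hoc test.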

Test [5] relates to Mus musculus. The test is described as follows: Inhibition of U50488-induced analgesic activity against C57BL/6 mouse assessed as tail withdrawal latency at 10 mg/kg, ip upto 21 days. Also on record: dose 10 mg/kg. Format: functional, organism-based. Summed up: as §1
For test [6], the target named is T1, c-Jun N-terminal kinase, JNK. Put plainly: Increase of JNK phosphorylation in U50488 treated untransfected HEK293 cells at 100 uM after 15 mins. Format: cell-based.
The target is the same in test [7]. The test is described as follows: Increase of U50488-induced JNK phosphorylation in untransfected HEK293 cells at 50 uM after 15 mins. Format: cell-based.
Test [8] relates to Mus musculus. The test is described as follows: Increase of JNK phosphorylation in mouse spinal cord at 10 mg/kg, ip after 1 hr. Format: organism-based. Also on record: dose 10 mg/kg. Summed up: (§2)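 C57Bl/6 mice (wild type; KOR−/− as control) given 10 mg/kg i.p. Spinal cord and striatum dissected 60 min later and Dounce-homogenised in lysis buffer with phosphatase and protease inhibitors. Phospho-JNK immunoblot expressed as % of basal untreated control.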

Test [9] deals with Mus musculus. Put plainly: Reversal of inhibition of U50488-induced analgesic activity against C57BL/6 mouse assessed as tail withdrawal latency at 10 mg/kg, ip after 8 days in presence of SP600125. It is filed as functional, organism-based. Also noted: dose 10 mg/kg. The method in brief:
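Wild-type mice given SP600125 30 mg/kg i.p. (vehicle 5% […]/20% Cremophor EL/75% saline) 24 h and 30 min before 10 mg/kg i.p. test drug. Day 7–8: U50,488 25 mg/kg i.p. challenge, then tail-flick latency in 52 °C water, 15 s cut-off.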

Test [10] has as its target Kappa-type opioid receptor (Mus musculus, UniProt P33534). Put plainly: Displacement of [3H]U69,593 from kappa opioid receptor in mouse brain tissue. (Displacement assays read how much labelled ligand stays bound in the presence of the test substance.)
The target in test [11] is T1, c-Jun N-terminal kinase, JNK. Put plainly: Increase in JNK phosphorylation in pertussis toxin treated HEK293 cells expressing GFP tagged kappa opioid receptor at 10 uM after 1 hr. Format: cell-based. The method in brief:
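KOR-GFP HEK293 cells serum-starved, pretreated with pertussis toxin 200 ng/ml for 18 h at 37 °C, then ligand 10 μM for 1 h at 37 °C. Phospho-JNK p54/p46 read by infrared immunoblot with β-actin loading control. Expressed as % basal, n = 3–4; Student's t test.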

Test [12] relates to Mus musculus. The test is described as follows: Inhibition of U50488-induced analgesic activity against C57BL/6 mouse assessed as tail withdrawal latency at 10 mg/kg, ip after 28 days. Format: functional, organism-based. Also on record: dose 10 mg/kg. The method in brief: as §1
In test [13] the test system is Mus musculus. The test is described as follows: Increase of JNK phosphorylation in mouse striatum at 10 mg/kg, ip after 1 hr. It is filed as organism-based. Also noted: dose 10 mg/kg. The method in brief:
as §2

For test [14], the system named is Mus musculus. The test is described as follows: Inhibition of U50488-induced analgesic activity against C57BL/6 mouse assessed as tail withdrawal latency at 10 mg/kg, ip. It is filed as functional, organism-based. Also on record: dose 10 mg/kg. Summed up:
as §1

Test [15] has as its system Mus musculus. Put plainly: Inhibition of U50488-induced analgesic activity against C57BL/6 mouse assessed as tail withdrawal latency at 10 mg/kg, ip after 2 days. Format: functional, organism-based. Also on record: dose 10 mg/kg. The method in brief: as §1
Test [16] deals with Mus musculus. The test is described as follows: Effect on U50488-induced analgesic activity in C57BL/6 mouse assessed as tail withdrawal latency at 10 mg/kg, ip. Format: functional, organism-based. Also on record: dose 10 mg/kg. The method in brief:
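Male mice, 20–30 g, 8–12 weeks old, got a single ip injection in saline (control: saline). At set times from 24 h to 28 days afterward, they were challenged with U50,488 15 mg/kg ip. Tail-withdrawal latency from 52 ± 1 °C water was read 30 min later, with a 15 s cut-off. Groups were compared with saline by one-way ANOVA and Bonferroni.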

Activity calls are given as the source filed them.

Kappa-type opioid receptor, sequence (P33534 whole entry): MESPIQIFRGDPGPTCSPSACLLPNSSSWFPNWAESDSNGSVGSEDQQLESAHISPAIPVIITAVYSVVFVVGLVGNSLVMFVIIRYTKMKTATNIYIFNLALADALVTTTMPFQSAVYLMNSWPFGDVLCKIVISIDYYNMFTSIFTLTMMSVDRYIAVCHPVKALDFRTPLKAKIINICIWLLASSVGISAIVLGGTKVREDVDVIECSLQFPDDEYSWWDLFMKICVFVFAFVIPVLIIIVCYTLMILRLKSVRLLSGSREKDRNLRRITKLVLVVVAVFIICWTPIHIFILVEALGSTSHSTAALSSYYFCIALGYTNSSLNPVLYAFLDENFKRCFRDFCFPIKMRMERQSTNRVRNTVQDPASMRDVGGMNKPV

Turning to `CC(C)[C@@H](CN1CC[C@@](C)(c2cccc(O)c2)[C@@H](C)C1)NC(=O)[C@H]1Cc2ccc(O)cc2CN1` [JDTIC], the EC50 (commonly the concentration needed to bring the measured effect to its halfway point) in test [1] came out at 5 nM. In test [2], the Intrinsic activity stood at 0.57. Moreover, the result in test [3] was inactive. Besides, the result with Mus musculus [4] was Active.
Regarding `N=C(N)Nc1ccc2[nH]c3c(c2c1)C[C@@]1(O)[C@H]2Cc4ccc(O)c5c4[C@@]1(CCN2CC1CC1)[C@H]3O5`, the outcome in the test on Mus musculus [5] was Active. The result in test [3] was inactive.
`CC(C)C[C@H](NC(=O)[C@H](Cc1ccccc1)NC(=O)CNC(=O)CNC(=O)[C@@H](N)Cc1ccc(O)cc1)C(=O)N[C@@H](CCCNC(=N)N)C(=O)N[C@@H](CCCNC(=N)N)C(=O)N[C@@H](CCC(N)=O)C(=O)N[C@@H](Cc1ccccc1)C(=O)N[C@@H](CCCCN)C(=O)N[C@H](C(=O)N[C@H](C(=O)N[C@H](C(=O)O)[C@@H](C)O)C(C)C)C(C)C` [DYNORPHIN B] displayed an EC50 in test [1] of 87 nM. In [2], the Intrinsic activity came to 0.61.
Consider `COc1ccc(C[C@H]2NC[C@H](O)[C@H]2OC(C)=O)cc1`, for which the result in [6] and in test [7] was Active.
For the compound `Oc1ccc2c3c1O[C@H]1c4[nH]c5c(c4C[C@@]4(O)[C@@H](C2)N(CC2CC2)CC[C@]314)C[C@@]1(O)[C@H]2Cc3ccc(O)c4c3[C@@]1(CCN2CC1CC1)[C@H]5O4` [NORBINALTORPHIMINE], the outcome in the test on Mus musculus [8], with Mus musculus [5], with Mus musculus [9] and in the test with Mus musculus [13] was Active. In test [1], this compound yielded a half-maximal effective concentration (EC50) of 158 nM. Further, the Intrinsic activity in test [2] was 0.84. Moreover, the outcome (in test [3]; in test [11]; in the test with Mus musculus [12]) was inactive. The Kd (in general, a measure of binding affinity in units of concentration) in [10] came out at 1.65 nM.
Consider `CO[C@@]12CC[C@@]3(C[C@@H]1[C@](C)(O)C(C)(C)C)[C@H]1Cc4ccc(O)c5c4[C@@]3(CCN1CC1CC1)[C@H]2O5`, for which the outcome in test [1] was inactive. For the same compound, the Intrinsic activity result in [2] was “inactive”.
Regarding `C=CCN1CC[C@]23c4c5ccc(O)c4O[C@H]2C(=O)CC[C@@]3(O)[C@H]1C5`, the outcome with Mus musculus [14] was Active. Further, the result in the test with Mus musculus [15] was inactive.
In the case of `Oc1c2ccccc2c2c3c(cccc13)N=N2`, in the test on Mus musculus [16], the result was inactive.
